Measurements from ChEMBL document CHEMBL1153214, “Synthesis and PGE(2) production inhibition of 1H-furan-2,5-dione and 1H-pyrrole-2,5-dione derivatives” (Bioorg Med Chem Lett, 2010).

Columns and labels:
RAW264.7 [1] = test: Cytotoxicity against LPS-stimulated mouse RAW264.7 cells assessed as cell viability after 24 hrs by MTT assay; format: cell-based; details: RAW264.7, 24 h
How it was run: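 RAW 264.7 cells plated at 10⁵ cells/well in 96-well plates, treated with various concentrations of compounds in the presence of LPS. Viability read by colorimetric MTT assay 24 h after treatment.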

RAW264.7 [2] = test: Antiinflammatory activity in mouse RAW264.7 cells assessed as inhibition of LPS-induced PGE2 production by EIA; format: functional, cell-based
How it was run: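 RAW 264.7 macrophages seeded at 10⁵ cells/well in 96-well plates. Cells pretreated with test samples at increasing concentrations or NS398 as positive control, then stimulated with LPS 1 µg/ml for the indicated time. PGE₂ in the medium quantified by EIA. IC50 derived; experiments run at least three times.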

[3] = molecular target: T1, Prostaglandin G/H synthase 2 (Homo sapiens, UniProt P35354); test: Inhibition of COX2 assessed as PGF2alpha level by EIA
T1 sequence (P35354 whole entry): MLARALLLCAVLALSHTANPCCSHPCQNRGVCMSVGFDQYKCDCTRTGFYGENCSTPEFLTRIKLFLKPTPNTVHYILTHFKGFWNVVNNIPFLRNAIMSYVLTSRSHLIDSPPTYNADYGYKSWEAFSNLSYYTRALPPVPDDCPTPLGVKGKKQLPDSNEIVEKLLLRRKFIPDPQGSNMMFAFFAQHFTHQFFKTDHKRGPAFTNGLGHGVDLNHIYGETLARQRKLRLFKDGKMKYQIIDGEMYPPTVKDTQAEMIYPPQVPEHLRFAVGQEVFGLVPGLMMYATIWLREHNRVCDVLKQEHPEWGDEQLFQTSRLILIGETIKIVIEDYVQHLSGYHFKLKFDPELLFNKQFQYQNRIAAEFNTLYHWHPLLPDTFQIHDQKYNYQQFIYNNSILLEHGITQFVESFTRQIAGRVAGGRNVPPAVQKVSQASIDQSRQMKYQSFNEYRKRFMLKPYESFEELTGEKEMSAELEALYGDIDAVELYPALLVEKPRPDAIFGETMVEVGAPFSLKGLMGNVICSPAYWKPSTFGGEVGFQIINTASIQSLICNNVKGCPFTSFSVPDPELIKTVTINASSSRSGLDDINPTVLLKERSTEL

[4] = Mus musculus, RAW264.7, read-out: IC50

Row | SMILES | IC50 (RAW264.7 [2]; [4]) [µM] | IC50 [3] [µM] | IC50 (RAW264.7 [2]; raw264.7) | IC50 (RAW264.7 [1]) [µM]
1 | COc1cc(C2=C(c3ccccc3)C(=O)NC2=O)cc(OC)c1OC | 25.1 | – | – | 151
2 | CSc1ccc(C2=C(c3ccc(O)cc3)C(=O)NC2=O)cc1 | 0.84 | 21 | – | 125
3 | O=C1NC(=O)C(c2cccc(O)c2)=C1c1ccccc1 | 13.8 | – | – | 158
4 | COc1cccc(C2=C(c3ccccc3)C(=O)NC2=O)c1 | 9.95 | – | – | 260
5 | O=C1NC(=O)C(c2ccc3c(c2)OCO3)=C1c1ccccc1 | 7.96 | – | – | 195
6 | C[S+]([O-])c1ccc(C2=C(c3ccccc3)C(=O)NC2=O)cc1 (configuration not stated) | 21.5 | – | – | 303
7 | COc1ccc(C2=C(c3ccc(S(C)(=O)=O)cc3)C(=O)OC2=O)cc1 | – | – | Not Active | 271
8 | C[S+]([O-])c1ccc(C2=C(c3ccc(F)cc3)C(=O)NC2=O)cc1 (configuration not stated) | 45.2 | – | – | 242
9 | CS(=O)(=O)c1ccc(C2=C(c3ccc(F)cc3)C(=O)NC2=O)cc1 | 10.8 | – | – | 261
10 | O=C1OC(=O)C(c2ccc3c(c2)OCO3)=C1c1ccccc1 | 7.13 | 18.5 | – | 329
11 | CSc1ccc(C2=C(c3ccccc3)C(=O)NC2=O)cc1 | 4.73 | 16.3 | – | 152
12 | COc1ccc(C2=C(c3ccccc3)C(=O)OC2=O)cc1OC | 71.3 | – | – | 257
13 | C[S+]([O-])c1ccc(C2=C(c3ccc(O)cc3)C(=O)NC2=O)cc1 (configuration not stated) | 98.1 | – | – | 213
14 | CSc1ccc(C2=C(c3ccc(F)cc3)C(=O)NC2=O)cc1 | 25.5 | – | – | 121

Second part, led by results:

Row | IC50 (RAW264.7 [2]; [4]) [µM] | IC50 [3] [µM] | IC50 (RAW264.7 [2]; raw264.7) | SMILES | IC50 (RAW264.7 [1]) [µM]
15 | 27.9 | – | – | O=C1NC(=O)C(c2ccccc2)=C1c1ccccc1 | 270
16 | 132 | – | – | COc1ccc(C2=C(c3ccccc3)C(=O)NC2=O)cc1OC | 305
17 | 4.41 | 16.6 | – | CC(=O)Oc1ccc(C2=C(c3ccc(S(C)(=O)=O)cc3)C(=O)OC2=O)cc1 | 262
18 | 23.8 | – | – | COc1ccc(C2=C(c3ccc([S+](C)[O-])cc3)C(=O)OC2=O)cc1 (configuration not stated) | 284
19 | 30.5 | – | – | CSc1ccc(C2=C(c3ccc(OC(C)=O)cc3)C(=O)OC2=O)cc1 | 334
20 | 68.8 | – | – | CC(=O)Oc1ccc(C2=C(c3ccc([S+](C)[O-])cc3)C(=O)OC2=O)cc1 (configuration not stated) | 262
21 | 37.1 | – | – | COc1cc(C2=C(c3ccccc3)C(=O)OC2=O)cc(OC)c1OC | 313
22 | 15.4 | – | – | CS(=O)(=O)c1ccc(C2=C(c3ccccc3)C(=O)OC2=O)cc1 | 266
23 | – | – | Not Active | CS(=O)(=O)c1ccc(C2=C(c3ccc(O)cc3)C(=O)NC2=O)cc1 | 171
24 | 2.69 | 16 | – | O=C1NC(=O)C(c2ccc(O)c(O)c2)=C1c1ccccc1 | 207
25 | – | 15.6 | – | NS(=O)(=O)c1ccc(C2=C(c3ccccc3)C(=O)NC2=O)cc1 | 158
26 | 5.71 | 20.1 | – | CSc1ccc(C2=C(c3ccc(NC(C)=O)cc3)C(=O)OC2=O)cc1 | 250
27 | 78.5 | – | – | CSc1ccc(C2=C(c3ccc(N(C(C)=O)C(C)=O)cc3)C(=O)OC2=O)cc1 | 277
28 | 2.71 | 17.5 | – | CS(=O)(=O)c1ccc(C2=C(c3ccccc3)C(=O)NC2=O)cc1 | 269
29 | 12.6 | – | – | COc1ccc(C2=C(c3ccc(SC)cc3)C(=O)OC2=O)cc1 | 266
30 | 3.58 | 18.5 | – | CSc1ccc(C2=C(c3ccccc3)C(=O)OC2=O)cc1 | 195
31 | 8.19 | 17.5 | – | O=C1NC(=O)C(c2cc(O)c(O)c(O)c2)=C1c1ccccc1 | 261
32 | 4.8 | – | – | CS(=O)(=O)Nc1ccc([N+](=O)[O-])cc1OC1CCCCC1 [NS-398] | –
